Source: ChEMBL document CHEMBL4706499, “PTG-0861: A novel HDAC6-selective inhibitor as a therapeutic strategy in acute myeloid leukaemia” (Eur J Med Chem, 2020)
Activity calls are given as the source filed them. The rule behind the calls is not given here.

Legend:
MV4-11 = assay: Induction of apoptosis in human MV4-11 cells assessed as viable cells at 2 microM measured after 18 hrs by Annexin V/Propidium iodide stain based Flow cytometry assay (reference value: 53.27%); assay type: functional; details: read-out: Activity
[1] = Apparent permeability across basolateral to apical side in human Caco2 cells measured after 2 hrs by LC-MS/MS method; assay type: ADME, cell-based; details: Caco-2
Procedure, shortened: (§1)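 Bidirectional Caco-2 permeability was measured as Papp in the apical-to-basolateral and basolateral-to-apical directions. The efflux ratio was calculated from the two directional Papp values.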

[2] = Intrinsic clearance in mouse hepatocytes assessed per 10^6 cells measured after 120 mins by LC/MS/MS method; assay type: ADME, cell-based, Hepatocyte; details: read-out: CLH
[3] = Efflux ratio of apparent permeability in human Caco2 cells measured after 2 hrs by LC-MS/MS method; assay type: ADME, cell-based; details: Caco-2; procedure, shortened: as §1
MM1.S = assay: Cytotoxicity against human MM1.S cells measured after 72 hrs by spectrophotometer method; assay type: functional, cell-based
[4] = biological target: T1, Protein deacetylase HDAC6 (Homo sapiens, UniProt Q9UBN7); assay: Inhibition of HDAC6 in human HeLa cells assessed by deacetylation measured after 15 mins by ELISA; assay type: cell-based
T1 sequence (Q9UBN7 whole entry): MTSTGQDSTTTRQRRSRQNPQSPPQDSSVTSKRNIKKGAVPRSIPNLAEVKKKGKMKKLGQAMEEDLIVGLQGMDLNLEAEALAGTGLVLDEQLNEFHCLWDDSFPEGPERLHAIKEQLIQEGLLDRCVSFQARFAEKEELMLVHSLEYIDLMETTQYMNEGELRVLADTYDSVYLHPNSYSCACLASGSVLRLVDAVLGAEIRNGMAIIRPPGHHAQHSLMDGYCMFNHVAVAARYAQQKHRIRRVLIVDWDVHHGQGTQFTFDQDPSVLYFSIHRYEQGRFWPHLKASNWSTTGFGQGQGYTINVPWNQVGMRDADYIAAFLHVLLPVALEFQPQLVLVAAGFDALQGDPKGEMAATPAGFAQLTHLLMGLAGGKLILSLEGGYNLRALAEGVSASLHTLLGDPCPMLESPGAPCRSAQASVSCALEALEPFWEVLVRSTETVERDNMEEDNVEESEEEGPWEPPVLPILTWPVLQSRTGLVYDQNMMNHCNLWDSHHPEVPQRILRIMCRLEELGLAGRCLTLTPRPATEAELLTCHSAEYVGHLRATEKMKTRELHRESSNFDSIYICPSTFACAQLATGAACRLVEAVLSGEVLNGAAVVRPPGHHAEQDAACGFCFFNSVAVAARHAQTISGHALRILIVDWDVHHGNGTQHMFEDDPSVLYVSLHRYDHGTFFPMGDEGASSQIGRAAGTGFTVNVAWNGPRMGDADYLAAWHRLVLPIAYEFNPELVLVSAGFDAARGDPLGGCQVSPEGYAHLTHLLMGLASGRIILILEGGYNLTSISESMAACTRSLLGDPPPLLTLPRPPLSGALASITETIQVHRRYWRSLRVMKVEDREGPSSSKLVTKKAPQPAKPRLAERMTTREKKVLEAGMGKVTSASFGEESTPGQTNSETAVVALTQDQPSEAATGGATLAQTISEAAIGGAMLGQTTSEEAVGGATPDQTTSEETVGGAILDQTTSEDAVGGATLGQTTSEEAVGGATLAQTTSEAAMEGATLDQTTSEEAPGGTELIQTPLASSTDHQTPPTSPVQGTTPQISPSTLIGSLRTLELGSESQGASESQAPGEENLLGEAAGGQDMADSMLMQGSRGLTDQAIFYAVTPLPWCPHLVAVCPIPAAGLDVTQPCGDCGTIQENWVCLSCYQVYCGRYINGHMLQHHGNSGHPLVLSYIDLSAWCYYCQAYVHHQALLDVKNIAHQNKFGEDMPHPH
Procedure, shortened: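 ELISA activity assay using HeLa-derived active HDAC6 coated on plates. A range of inhibitor concentrations was incubated with the enzyme, and deacetylation activity was monitored over time, with a 0.25 h read. The IC50 was taken from the inhibition profile.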

[5] = biological target: T2, Protein deacetylase HDAC6 (Homo sapiens) (UniProt Q9UBN7); assay: Inhibition of HDAC6 in human HeLa cells assessed as increase in acetylated alpha tubulin at 0.1 uM measured after 6 hrs by Immunofluorescent assay
T2 sequence (whole entry): T1 sequence (Q9UBN7 whole entry)

[6] = biological target: T2, Protein deacetylase HDAC6 (Homo sapiens); assay: Inhibition of HDAC6 in human MV4-11 cells assessed as increase in acetylation of alpha tubulin at 0.5 uM measured after 6 hrs by Western blot assay relative to histone H4 acetylation; assay type: cell-based
Procedure, shortened: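 MV4-11 cells were exposed to a range of concentrations for 6 h. Protein extracts were run on SDS-PAGE and immunoblotted for acetylated α-tubulin, acetylated histone H3 and acetylated histone H4, with HSC70 as the loading reference. A representative blot of three independent experiments is shown.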

O=C(NO)c1ccc(CNC(=O)c2c(F)c(F)c(F)c(F)c2F)cc1
viability at 2 µM (MV4-11): 20.2% | Papp B→A at 2 h [1]: 0.94 ×10⁻⁶ cm/s | hepatocyte CLint [2]: 27.3 µL/min/1e6 cells | efflux ratio at 2 h [3]: 0.71 | IC50 (MM1.S): 1900 nM | IC50 [4]: 590 nM | inhibition [5]: Active | inhibition [6]: Active
